# ChEMBL document CHEMBL1132611, “Novel, potent, and selective phosphodiesterase-4 inhibitors as antiasthmatic agents: synthesis and biological activities of a series of 1-pyridylnaphthalene derivatives” (J Med Chem, 1999)
# Values joined by “and” are separate entries in the source; they are usually repeats but may differ in a detail not shown here. Equal entries are not always repeated.
# Key:
# Phosphodiesterase 1 = Phosphodiesterase 1 (Homo sapiens, UniProt P54750+Q01064+Q14123); test: Inhibition of Phosphodiesterase 1 of guinea pig cardiac ventricle; type: protein assay, Cavia porcellus; settings: target entry is the homologue from another species
# In short: (§1)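 PDE1, 2 and 3 came from guinea pig cardiac ventricle and PDE4 and 5 from lung, separated by Resource-Q anion exchange on a sodium acetate gradient at pH 6.5. Assays used 1.0 µM [3H]cAMP or [3H]cGMP in 50 mM Tris-HCl pH 8.0, 5 mM MgCl2 and 4 mM 2-mercaptoethanol, for 30 min at 30 °C. Substrate hydrolysis was kept at or below 20%. Triplicates were run at 3–4 inhibitor levels, and IC50 was read graphically.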
# Phosphodiesterase 3 [1] = target: T1, Phosphodiesterase 3 (Homo sapiens, UniProt Q14432+Q13370); test: In vitro inhibition of Phosphodiesterase 3 activity from guinea pig cardiac ventricle; type: protein assay, Cavia porcellus; settings: target entry is the homologue from another species; in short: as §1
# Phosphodiesterase 4 [2] = target: T2, Phosphodiesterase 4 (Homo sapiens, UniProt P27815+Q08499+Q07343+Q08493); test: In vitro inhibition of Phosphodiesterase 4 from guinea pig lung; type: protein assay, Cavia porcellus; settings: target entry is the homologue from another species
# Cavia porcellus [3] = test: Inhibition of antigen-induced bronchoconstriction in guinea pigs at 1 mg/kg intravenous dose; type: functional
# In short: (§2)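 Male Hartley guinea pigs were passively sensitised with iv rabbit anti-ovalbumin antiserum and challenged with ovalbumin 30 µg/kg iv 20–28 h later. Animals were under α-chloralose anaesthesia, ventilated, and paralysed with gallamine. Overflow volume was measured by Konzett–Rössler and expressed as a percentage of the maximum. Compound was given iv 2 min before challenge. ED50 came from the dose–inhibition curve with 95% confidence limits.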
# Cavia porcellus [4] = test: Inhibition of antigen-induced bronchoconstriction in guinea pigs 0.1 mg/kg intravenous dose; type: functional; in short: as §2
# Cavia porcellus [5] = test: Inhibition of antigen-induced bronchoconstriction in guinea pigs 3 mg/kg intravenous dose; type: functional; in short: as §2
# Cavia porcellus [6] = species: Cavia porcellus; test: Inhibition of antigen-induced bronchoconstriction in guinea pigs (95% confidence); type: functional; in short: as §2
# Cavia porcellus [7] = test: Change in guinea pig heart rate at 3 mg/kg intravenous dose; type: functional
# Cavia porcellus [8] = test: Change in guinea pig heart rate at 0.1 mg/kg intravenous dose; type: functional
# Cavia porcellus [9] = test: Change in guinea pig heart rate at 1 mg/kg intravenous dose; type: functional
# Cavia porcellus [10] = test: Change in guinea pig heart rate at 0.3 mg/kg intravenous dose; type: functional
# Cavia porcellus [11] = test: Inhibition of antigen-induced bronchoconstriction in guinea pigs 0.3 mg/kg intravenous dose; type: functional; in short: as §2
# Cavia porcellus [12] = species: Cavia porcellus; test: Inhibition of antigen-induced bronchoconstriction in guinea pigs; type: functional; in short: as §2
# Phosphodiesterase 3 [13] = target: T1, Phosphodiesterase 3; test: Inhibition of guinea pig cardiac ventricle Phosphodiesterase 3; type: protein assay, Cavia porcellus; settings: target entry is the homologue from another species; in short: as §1
# Phosphodiesterase 4 [14] = target: T2, Phosphodiesterase 4; test: Emetic effect in ferrets at peroral 10 mg/kg; type: functional, organism-based; design: dose 10 mg/kg; settings: Mustela putorius furo; target entry is the homologue from another species
# Phosphodiesterase 4 [15] = target: T2, Phosphodiesterase 4; test: (§3) Displacement of [3H]- rolipram binding to guinea pig brain; type: tissue-based, Cavia porcellus; settings: target entry is the homologue from another species
# In short: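 Guinea pig brain membranes were made by homogenising in 20 mM Tris-HCl pH 7.4 with 2 mM MgCl2 and 0.1 mM DTT, spun at 45000g, washed and stored at -80 °C. Competition used 3 nM [3H]-(±)-rolipram at 30 °C for 60 min in 25 mM Tris-HCl pH 7.4, 5 mM MgCl2 and 0.05 mM 5'-AMP. Bound ligand was separated by filtration and counted by scintillation.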
# Cavia porcellus [16] = test: Inhibition of antigen-induced bronchoconstriction in guinea pigs at 0.03 mg/kg intravenous dose; type: functional; in short: as §2
# Cavia porcellus [17] = species: Cavia porcellus; test: Inhibition of histamine-induced bronchoconstriction in guinea pigs (95% confidence); type: functional
# In short: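 Guinea pigs received intraduodenal compound, and bronchoconstriction was induced with histamine dihydrochloride 2 µg/kg iv. Pulmonary inflation pressure was recorded in ventilated, gallamine-paralysed animals. ED50 was taken from the dose–inhibition curve using at least three doses, with 95% confidence limits.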
# Cavia porcellus [18] = test: Change in guinea pig heart rate at 0.03 mg/kg intravenous dose; type: functional
# Cavia porcellus [19] = test: Inhibition of antigen-induced bronchoconstriction in guinea pigs at 0.01 mg/kg intravenous dose; type: functional; in short: as §2
# Phosphodiesterase 4 [20] = target: T2, Phosphodiesterase 4; test: Emetic effect in ferrets at peroral 30 mg/kg dose; type: functional, organism-based; design: dose 30 mg/kg; settings: Mustela putorius furo; target entry is the homologue from another species
# Phosphodiesterase 4 [21] = target: T2, Phosphodiesterase 4; test: Emetic effect in ferrets at peroral 100 mg/kg; type: functional, organism-based; design: dose 100 mg/kg; settings: Mustela putorius furo; target entry is the homologue from another species
# Cavia porcellus [22] = test: Change in guinea pig heart rate at 0.01 mg/kg intravenous dose; type: functional
# Phosphodiesterase 4 [23] = target: T2, Phosphodiesterase 4; test: Emetic effect in ferrets at peroral 100 mg/kg dose; type: functional, organism-based; design: dose 100 mg/kg; settings: Mustela putorius furo; target entry is the homologue from another species
# Phosphodiesterase 4 [24] = target: T2, Phosphodiesterase 4; test: as §3; type: tissue-based, Cavia porcellus; settings: target entry is the homologue from another species; remark: listed apart in the source
# Phosphodiesterase 4 [25] = target: T2, Phosphodiesterase 4; test: Inhibition of guinea pig lung Phosphodiesterase 4; type: protein assay, Cavia porcellus; settings: target entry is the homologue from another species; in short: as §1
# Canis familiaris [26] = test: Emetic effect in dog at 1 mg/kg dose, iv; type: functional, Canis lupus familiaris
# [27] = target: cGMP-dependent 3',5'-cyclic phosphodiesterase (Homo sapiens, UniProt O00408); test: Inhibition of guinea pig cardiac ventricle Phosphodiesterase 2; design: species or system Cavia porcellus; settings: target entry is the homologue from another species; in short: as §1
# Canis familiaris [28] = test: Emetic effect in dog at 0.3 mg/kg dose, iv; type: functional, Canis lupus familiaris
# cGMP-dependent 3',5'-cyclic phosphodiesterase, sequence (O00408 whole entry): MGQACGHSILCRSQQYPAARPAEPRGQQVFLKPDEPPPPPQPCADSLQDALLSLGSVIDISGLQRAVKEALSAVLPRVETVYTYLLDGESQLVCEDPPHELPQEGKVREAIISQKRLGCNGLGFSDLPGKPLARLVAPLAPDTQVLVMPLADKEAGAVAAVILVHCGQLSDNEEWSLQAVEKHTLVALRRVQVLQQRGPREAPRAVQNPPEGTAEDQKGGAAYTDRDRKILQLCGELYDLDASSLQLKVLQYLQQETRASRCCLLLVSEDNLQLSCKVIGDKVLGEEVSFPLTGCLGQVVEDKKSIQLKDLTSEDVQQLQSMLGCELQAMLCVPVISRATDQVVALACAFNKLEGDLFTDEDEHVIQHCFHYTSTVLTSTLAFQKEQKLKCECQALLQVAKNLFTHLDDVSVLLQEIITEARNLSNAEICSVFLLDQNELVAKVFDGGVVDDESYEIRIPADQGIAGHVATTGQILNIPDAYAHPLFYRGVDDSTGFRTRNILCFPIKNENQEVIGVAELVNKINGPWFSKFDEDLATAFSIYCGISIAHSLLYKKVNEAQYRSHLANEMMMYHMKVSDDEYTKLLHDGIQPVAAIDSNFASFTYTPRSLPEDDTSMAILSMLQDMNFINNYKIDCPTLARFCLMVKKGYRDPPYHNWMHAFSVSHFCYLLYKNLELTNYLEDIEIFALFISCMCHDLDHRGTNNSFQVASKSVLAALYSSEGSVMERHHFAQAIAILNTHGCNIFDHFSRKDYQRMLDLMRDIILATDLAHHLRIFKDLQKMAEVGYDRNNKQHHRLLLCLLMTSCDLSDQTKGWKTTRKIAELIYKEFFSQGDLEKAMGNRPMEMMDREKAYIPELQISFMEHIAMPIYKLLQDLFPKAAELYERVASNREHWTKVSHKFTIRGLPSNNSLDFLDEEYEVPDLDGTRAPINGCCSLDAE
SMILES,IC50 (Phosphodiesterase 1) [nM],IC50 (Phosphodiesterase 3 [1]) [nM],IC50 (Phosphodiesterase 4 [2]) [nM],Reduction (Cavia porcellus [4]) [%],ED50 (Cavia porcellus [6]) [mg/kg],also measured
COc1cc2cc(CO)c(CO)c(-c3ccc(-n4nc(-c5cccnc5)c5ccccc5c4=O)nc3)c2cc1OC.Cl,> 100000,80000,40,–,–,–
COc1cc2cc(CO)c(CO)c(-c3ccnc(-n4ncc5ccccc5c4=O)c3)c2cc1OC,5000,250,0.68,25,0.24,Reduction (Cavia porcellus [3]): 87%; Reduction (Cavia porcellus [5]): 91%; Heart rate (Cavia porcellus [7]): 55 delta beats min-1; Heart rate (Cavia porcellus [8]): 16 delta beats min-1; Heart rate (Cavia porcellus [9]): 11 delta beats min-1
COc1cc2cc(CO)c(CO)c(-c3ccnc(-n4ccccc4=O)c3)c2cc1OC,50000,2000,80,–,–,–
COc1cc2cc(CO)c(CO)c(-c3ccnc(-n4ccc(=O)c5ccccc54)c3)c2cc1OC,9000,400,40,–,–,–
COc1cc2cc(CO)c(CO)c(-c3ccnc(-n4nc(-c5ccncc5)c5ccccc5c4=O)c3)c2cc1OC.Cl,2000,100,0.49,15,–,Reduction (Cavia porcellus [3]): 92%; Heart rate (Cavia porcellus [10]): 10 delta beats min-1; Heart rate (Cavia porcellus [8]): 12 delta beats min-1; Reduction (Cavia porcellus [11]): 82%; Heart rate (Cavia porcellus [9]): 29 delta beats min-1; ED50 (Cavia porcellus [12]): 0.17 mg/kg
Cl.O=c1c2ccccc2c(-c2cccnc2)nn1-c1cc(-c2c(CO)c(CO)cc3ccccc23)ccn1,> 100000,50000,5000,–,–,–
COc1cc2c(-c3ccnc(-n4nc(-c5cccnc5)c5ccccc5c4=O)c3)c(CO)c(CO)cc2cc1OCc1ccccc1.Cl.Cl,–,–,700,–,–,IC50 (Phosphodiesterase 3 [13]): > 100000 nM
COc1cc2cc(CO)c(CO)c(-c3ccnc(-n4nc(-c5cccnc5)c5ccccc5c4=O)c3)c2cc1OC.Cl,2000,290,0.63,73,0.022,Emesis (vomiting/tested) (Phosphodiesterase 4 [14]): 6; Ki (Phosphodiesterase 4 [15]): 3.5 nM; Reduction (Cavia porcellus [16]): 61%; ED50 (Cavia porcellus [17]): 1.1 mg/kg; Heart rate (Cavia porcellus [18]): 3 delta beats min-1; Heart rate (Cavia porcellus [8]): 1 delta beats min-1; Reduction (Cavia porcellus [19]): 34%; Emesis (vomiting/tested) (Phosphodiesterase 4 [20]): 4; Emesis (vomiting/tested) (Phosphodiesterase 4 [21]): 4; Heart rate (Cavia porcellus [22]): 1 delta beats min-1
COc1cc2cc(CO)c(CO)c(-c3ccnc(-n4c(=O)c5ccccc5c5ccccc54)c3)c2cc1OC,–,41,0.2,–,1.2,Reduction (Cavia porcellus [3]): 38%; Reduction (Cavia porcellus [5]): 91%; Heart rate (Cavia porcellus [7]): 15 delta beats min-1; Heart rate (Cavia porcellus [9]): 18 delta beats min-1
COc1cc2cc(CO)c(CO)c(-c3cccc(-n4nc(-c5cccnc5)c5ccccc5c4=O)n3)c2cc1OC.Cl,–,5600,15,–,–,–
COc1cc2ccc(CO)c(-c3ccnc(-n4nc(-c5cccnc5)c5ccccc5c4=O)c3)c2cc1OC.Cl,–,700,31,–,–,–
COc1cc2cc(CO)c(CO)c(-c3ccnc(-n4nc(-c5cccnc5)c5ccccc5c4=O)c3)c2cc1OCc1ccccc1.Cl,–,16000,17,–,–,–
COc1cc2cc(CO)c(CO)c(-c3ccnc(-n4c(=O)ccc5ccccc54)c3)c2cc1OC,2000,330,2.8,68,0.12,Reduction (Cavia porcellus [3]): 86%; Emesis (vomiting/tested) (Phosphodiesterase 4 [23]): 4; Reduction (Cavia porcellus [16]): -11%; Reduction (Cavia porcellus [5]): 90%; Ki (Phosphodiesterase 4 [24]): 6.2 nM; ED50 (Cavia porcellus [17]): 0.4 mg/kg
CCOc1cc2c(-c3ccnc(-n4nc(-c5cccnc5)c5ccccc5c4=O)c3)c(CO)c(CO)cc2cc1OC.Cl,3000,490,0.16,39,0.18,Heart rate (Cavia porcellus [10]): 7 delta beats min-1; Heart rate (Cavia porcellus [8]): 3 delta beats min-1; Reduction (Cavia porcellus [11]): 69%
COc1cc2cc(CO)c(CO)c(-c3ccnc(-n4nc(-c5ccccn5)c5ccccc5c4=O)c3)c2cc1OC.Cl,4000,170,0.55,40,0.18,Reduction (Cavia porcellus [3]): 87%; Reduction (Cavia porcellus [16]): -25%; Heart rate (Cavia porcellus [18]): 3 delta beats min-1; Heart rate (Cavia porcellus [10]): 7 delta beats min-1; Heart rate (Cavia porcellus [8]): 5 delta beats min-1; Reduction (Cavia porcellus [11]): 78%; Heart rate (Cavia porcellus [9]): 22 delta beats min-1
CCOc1cc2cc(CO)c(CO)c(-c3ccnc(-n4nc(-c5cccnc5)c5ccccc5c4=O)c3)c2cc1OCC.Cl [T-2585.HCL],10000,1800,–,57,0.063,Emesis (vomiting/tested) (Phosphodiesterase 4 [14]): 4; Ki (Phosphodiesterase 4 [15]): 2.6 nM; Reduction (Cavia porcellus [16]): 37%; IC50 (Phosphodiesterase 4 [25]): 0.13 nM; Emesis (Canis familiaris [26]): 4 vomiting/tested; ED50 (Cavia porcellus [17]): 0.033 mg/kg; Heart rate (Cavia porcellus [18]): 4 delta beats min-1; Heart rate (Cavia porcellus [10]): 2 delta beats min-1; Heart rate (Cavia porcellus [8]): 3 delta beats min-1; Reduction (Cavia porcellus [11]): 84%; IC50 [27]: 1300 nM; Emesis (vomiting/tested) (Phosphodiesterase 4 [20]): 4; Emesis (Canis familiaris [28]): 8 vomiting/tested
COc1ccc(C2CNC(=O)C2)cc1OC1CCCC1 (racemic) [ROLIPRAM],> 100000,> 300000,–,–,–,IC50 [27]: > 100000 nM
COc1cc2cc(COC(C)=O)c(COC(C)=O)c(-c3ccnc(-n4nc(-c5cccnc5)c5ccccc5c4=O)c3)c2cc1OC.Cl,–,3500,190,–,–,–
COc1cc2cc(CO)cc(-c3ccnc(-n4nc(-c5cccnc5)c5ccccc5c4=O)c3)c2cc1OC.Cl,–,81,0.7,–,–,Reduction (Cavia porcellus [3]): 33%
COc1cc2c(-c3ccnc(-n4nc(-c5cccnc5)c5ccccc5c4=O)c3)c(CO)c(CO)cc2cc1OC1CCCC1.Cl,–,690,30,–,–,–
COC(=O)c1cc2cc(OC)c(OC)cc2c(-c2ccnc(-n3nc(-c4cccnc4)c4ccccc4c3=O)c2)c1C(=O)OC.Cl,–,29000,150,–,–,–
CCOc1cc2cc(CO)c(CO)c(-c3ccnc(-n4nc(-c5cccnc5)c5ccccc5c4=O)c3)c2cc1OC.Cl,20000,34,0.9,23,0.17,Heart rate (Cavia porcellus [8]; 0.1 mg/kg): 7 delta beats min-1 and 18 delta beats min-1; Reduction (Cavia porcellus [11]): 77%
